In ChEMBL document CHEMBL3792377, “Synthesis and characterization of a series of chiral alkoxymethyl morpholine analogs as dopamine receptor 4 (D4R) antagonists” (Bioorg Med Chem Lett, 2016):

Tests used:
[1] = biological target: T1, D(4) dopamine receptor (Homo sapiens) (UniProt P21917); experiment: Displacement of [3H]-Spiperone from human recombinant dopamine D4 receptor expressed in CHOK1 cells at 10 uM relative to control; type: cell-based; conditions: CHO-K1
T1 sequence (whole entry): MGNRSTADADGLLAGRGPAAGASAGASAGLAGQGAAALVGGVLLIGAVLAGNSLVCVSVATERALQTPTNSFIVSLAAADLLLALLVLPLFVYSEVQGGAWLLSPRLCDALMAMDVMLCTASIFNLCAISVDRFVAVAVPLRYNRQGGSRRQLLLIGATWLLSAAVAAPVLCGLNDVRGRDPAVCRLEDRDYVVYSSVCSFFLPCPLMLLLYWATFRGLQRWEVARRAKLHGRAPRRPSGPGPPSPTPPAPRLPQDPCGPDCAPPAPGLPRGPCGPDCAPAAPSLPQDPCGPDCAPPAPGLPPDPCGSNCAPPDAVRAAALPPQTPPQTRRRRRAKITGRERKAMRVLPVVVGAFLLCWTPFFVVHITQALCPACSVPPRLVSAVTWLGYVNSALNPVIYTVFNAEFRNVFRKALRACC
In short: (§1)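 Radioligand binding at human D4 receptor using [3H]-spiperone, run as a contract assay in duplicate. IC50 and Ki were derived from concentration–response data. Single-point values are % inhibition of specific binding at 10 µM test compound.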

Plasma = experiment: Fraction unbound in rat plasma by equilibrium dialysis method; type: ADME, cell-free
D(4) dopamine receptor = biological target: T2, D(4) dopamine receptor (Homo sapiens, UniProt P21917); experiment: Displacement of [3H]-Spiperone from human recombinant dopamine D4 receptor expressed in CHOK1 cells; type: cell-based, CHO-K1; in short: as §1
T2 sequence (P21917 whole entry): T1 sequence (whole entry)

D(2) dopamine receptor [2] = biological target: T3, D(2) dopamine receptor (Homo sapiens, UniProt P14416); experiment: Displacement of [3H]-Spiperone from human recombinant dopamine D2S receptor expressed in CHO cells at 10 uM relative to control; type: cell-based
In short: (§2)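 Off-target dopamine receptor radioligand binding (D1, D2L, D2S, D3, D5), run as a contract assay. Test compound at a single concentration of 10 µM, reported as % inhibition of specific binding, measured in duplicate.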

[3] = Fraction unbound in human plasma by equilibrium dialysis method; type: ADME, cell-free
Homo sapiens [4] = species: Homo sapiens; experiment: Selectivity ratio of Ki for human recombinant dopamine D5 receptor to Ki for human recombinant dopamine D4 receptor
D(2) dopamine receptor [5] = biological target: T3, D(2) dopamine receptor; experiment: Displacement of [3H]-Spiperone from human recombinant dopamine D2S receptor expressed in CHO cells; type: cell-based
[6] = biological target: Dopamine receptors; D3 & D4 (Homo sapiens) (UniProt P35462+P21917); experiment: Selectivity ratio of Ki for human recombinant dopamine D3 receptor to Ki for human recombinant dopamine D4 receptor
Homo sapiens [7] = species: Homo sapiens; experiment: Selectivity ratio of Ki for human recombinant dopamine D2S receptor to Ki for human recombinant dopamine D4 receptor
[8] = Plasma concentration in rat at 0.25 mg/kg, iv administered through cassette dosing at 0.25 hrs; type: ADME, organism-based
D(1A) dopamine receptor [9] = biological target: T4, D(1A) dopamine receptor (Homo sapiens, UniProt P21728); experiment: Displacement of [3H]-SCH-23390 from human recombinant dopamine D1 receptor expressed in CHO cells; type: cell-based
D(2) dopamine receptor [10] = biological target: T3, D(2) dopamine receptor; experiment: Displacement of [3H]-Spiperone from human recombinant dopamine D2L receptor expressed in CHO cells; type: cell-based
Homo sapiens [11] = species: Homo sapiens; experiment: Selectivity ratio of Ki for human recombinant dopamine D2L receptor to Ki for human recombinant dopamine D4 receptor
Homo sapiens [12] = species: Homo sapiens; experiment: Selectivity ratio of Ki for human recombinant dopamine D1 receptor to Ki for human recombinant dopamine D4 receptor
[13] = Ratio of drug level in brain to plasma in rat at 0.25 mg/kg, iv administered through cassette dosing at 0.25 hrs; type: ADME, organism-based
D(1B) dopamine receptor [14] = biological target: T5, D(1B) dopamine receptor (Homo sapiens, UniProt P21918); experiment: Displacement of [3H]-SCH-23390 from human recombinant dopamine D5 receptor expressed in CHO cells; type: cell-based
[15] = Drug uptake in rat brain at 0.25 mg/kg, iv administered through cassette dosing at 0.25 hrs; type: ADME, organism-based; conditions: read-out: Drug uptake
D(3) dopamine receptor [16] = biological target: T6, D(3) dopamine receptor (Homo sapiens, UniProt P35462); experiment: Displacement of [3H]-Spiperone from human recombinant dopamine D3 receptor expressed in CHO cells; type: cell-based
Liver microsome = experiment: Drug level in human liver microsomes treated with (S)-2-((6-chloropyridin-2-yloxy)methyl)-4-((6-fluoro-1H-indol-3-yl)methyl)morpholine in presence of NADPH; type: ADME
In short: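 Human liver microsomes incubated with compound plus NADPH, alongside a matched no-NADPH incubation; samples profiled for remaining parent and for metabolites formed.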

D(2) dopamine receptor [17] = biological target: T3, D(2) dopamine receptor; experiment: Displacement of [3H]-Spiperone from human recombinant dopamine D2L receptor expressed in CHO cells at 10 uM relative to control; type: cell-based; in short: as §2
D(1A) dopamine receptor [18] = biological target: T4, D(1A) dopamine receptor; experiment: Displacement of [3H]-SCH-23390 from human recombinant dopamine D1 receptor expressed in CHO cells at 10 uM relative to control; type: cell-based; in short: as §2
D(3) dopamine receptor [19] = biological target: T6, D(3) dopamine receptor; experiment: Displacement of [3H]-Spiperone from human recombinant dopamine D3 receptor expressed in CHO cells at 10 uM relative to control; type: cell-based; in short: as §2
D(1B) dopamine receptor [20] = biological target: T5, D(1B) dopamine receptor; experiment: Displacement of [3H]-SCH-23390 from human recombinant dopamine D5 receptor expressed in CHO cells at 10 uM relative to control; type: cell-based; in short: as §2

T3 sequence (P14416 whole entry): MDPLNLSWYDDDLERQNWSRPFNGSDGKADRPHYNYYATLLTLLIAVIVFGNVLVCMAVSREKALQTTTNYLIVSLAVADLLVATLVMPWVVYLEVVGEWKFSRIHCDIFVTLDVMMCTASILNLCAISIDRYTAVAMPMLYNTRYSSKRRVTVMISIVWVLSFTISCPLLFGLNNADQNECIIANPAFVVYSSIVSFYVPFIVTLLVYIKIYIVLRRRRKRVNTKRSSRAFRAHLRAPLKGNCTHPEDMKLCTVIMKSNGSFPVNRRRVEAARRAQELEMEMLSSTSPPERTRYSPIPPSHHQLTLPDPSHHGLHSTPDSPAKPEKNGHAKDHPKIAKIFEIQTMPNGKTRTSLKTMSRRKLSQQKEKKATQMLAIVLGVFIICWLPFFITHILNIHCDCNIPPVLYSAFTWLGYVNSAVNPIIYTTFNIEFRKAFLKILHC
T6 sequence (P35462 whole entry): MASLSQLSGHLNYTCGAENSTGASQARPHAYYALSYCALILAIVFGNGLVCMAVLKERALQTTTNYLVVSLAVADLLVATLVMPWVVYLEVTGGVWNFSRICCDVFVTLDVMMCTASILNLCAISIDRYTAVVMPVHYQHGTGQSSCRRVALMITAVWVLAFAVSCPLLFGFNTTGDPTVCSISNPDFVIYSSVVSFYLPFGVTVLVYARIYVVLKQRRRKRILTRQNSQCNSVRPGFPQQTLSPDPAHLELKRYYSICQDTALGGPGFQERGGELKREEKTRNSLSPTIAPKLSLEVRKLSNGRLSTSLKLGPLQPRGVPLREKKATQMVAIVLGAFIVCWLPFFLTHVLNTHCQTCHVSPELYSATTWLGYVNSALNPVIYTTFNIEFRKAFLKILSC
T4 sequence (P21728 whole entry): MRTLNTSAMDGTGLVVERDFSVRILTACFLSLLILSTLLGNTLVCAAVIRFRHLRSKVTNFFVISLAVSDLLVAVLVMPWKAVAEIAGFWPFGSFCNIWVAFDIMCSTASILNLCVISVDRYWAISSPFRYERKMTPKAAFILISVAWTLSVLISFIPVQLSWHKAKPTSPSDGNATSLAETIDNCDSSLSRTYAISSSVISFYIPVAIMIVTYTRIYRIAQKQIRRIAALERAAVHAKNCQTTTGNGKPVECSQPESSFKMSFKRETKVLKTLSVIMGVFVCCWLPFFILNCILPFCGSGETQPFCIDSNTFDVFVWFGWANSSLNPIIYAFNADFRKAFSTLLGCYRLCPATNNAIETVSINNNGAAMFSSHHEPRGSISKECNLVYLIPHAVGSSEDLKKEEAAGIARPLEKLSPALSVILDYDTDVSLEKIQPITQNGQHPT
T5 sequence (P21918 whole entry): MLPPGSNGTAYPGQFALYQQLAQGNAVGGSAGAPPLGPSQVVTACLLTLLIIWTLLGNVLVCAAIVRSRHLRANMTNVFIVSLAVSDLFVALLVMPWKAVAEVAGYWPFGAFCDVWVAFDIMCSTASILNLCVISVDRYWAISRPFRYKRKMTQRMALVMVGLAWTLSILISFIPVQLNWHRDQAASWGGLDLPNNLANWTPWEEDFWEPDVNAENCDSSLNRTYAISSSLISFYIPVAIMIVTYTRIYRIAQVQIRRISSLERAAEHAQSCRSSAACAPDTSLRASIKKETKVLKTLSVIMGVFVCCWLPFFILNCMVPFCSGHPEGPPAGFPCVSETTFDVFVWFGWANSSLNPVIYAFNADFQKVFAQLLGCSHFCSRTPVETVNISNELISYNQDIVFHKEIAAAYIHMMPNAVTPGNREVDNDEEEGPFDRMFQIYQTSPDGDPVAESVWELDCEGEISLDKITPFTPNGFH
Sequence of Dopamine receptors; D3 & D4 (Homo sapiens) (P35462 whole entry, looked up, one chain of several): as the sequence (P35462 whole entry) above

| inhibition [1] [%] | Fu (Plasma) | IC50 (D(4) dopamine receptor) [µM] | Ki (D(4) dopamine receptor) [µM] | inhibition (D(2) dopamine receptor [2]) [%] | Fu [3] | SMILES | other results |
| --- | --- | --- | --- | --- | --- | --- | --- |
| 8 |  |  |  |  |  | COc1ccc(CN2CCO[C@H](COc3ncccn3)C2)cc1 |  |
| 76 |  |  |  |  |  | Clc1ccc(CN2CCO[C@H](COc3cncnc3)C2)cc1 |  |
|  | 0.015 | 0.076 | 0.021 | < 50 | 0.009 | Fc1ccc2c(CN3CCO[C@H](COc4cccc(F)n4)C3)c[nH]c2c1 |  |
|  | 0.019 | 0.038 | 0.0104 | < 50 | 0.01 | COc1ccc(CN2CCO[C@H](COc3ccccc3)C2)cc1Cl |  |
|  | 0.013 | 0.039 | 0.0108 | < 50 | 0.006 | COc1ccc(CN2CCO[C@H](COc3cccc(F)c3)C2)cc1Cl |  |
|  | 0.004 | 0.027 | 0.0074 | < 50 | 0.001 | Cc1ccc(CN2CCO[C@H](CSc3ccccc3)C2)cc1C | Ratio Ki (Homo sapiens [4]): > 1000; Ki (D(2) dopamine receptor [5]): > 10 µM; Ratio Ki [6]: > 1000; Ratio Ki (Homo sapiens [7]): > 1000; concentration at 0.25 h [8]: 23.1 ng/mL; Ki (D(1A) dopamine receptor [9]): > 10 µM; Ki (D(2) dopamine receptor [10]): > 10 µM; Ratio Ki (Homo sapiens [11]): > 1000; Ratio Ki (Homo sapiens [12]): > 1000; Kp [13]: 5.73; Ki (D(1B) dopamine receptor [14]): > 10 µM; concentration at 0.25 h [15]: 132 ng/g; Ki (D(3) dopamine receptor [16]): > 10 µM |
| 31 |  |  |  |  |  | Clc1ccc(CN2CCO[C@H](COc3ncccn3)C2)cc1 |  |
|  | 0.007 | 0.15 | 0.042 |  | 0.007 | Clc1ccc(CN2CCO[C@H](COc3ccccc3)C2)cc1 | concentration at 0.25 h [8]: 42.5 ng/mL; Kp [13]: 4.62; concentration at 0.25 h [15]: 197 ng/g |
|  |  |  |  |  |  | Clc1cccc(OC[C@@H]2CNCCO2)n1 | Drug metabolism (Liver microsome): metabolite_detected |
|  |  | 0.047 | 0.0131 | 82 |  | COc1ccc(CN2CCO[C@H](COc3ccc(F)cc3)C2)cc1 | inhibition (D(2) dopamine receptor [17]): 88%; inhibition (D(1A) dopamine receptor [18]): < 50%; inhibition (D(3) dopamine receptor [19]): 76%; inhibition (D(1B) dopamine receptor [20]): < 50% |
|  | 0.047 | 0.0189 | 0.0052 | 76 | 0.017 | Fc1ccc2c(CN3CCO[C@H](COc4ccccc4)C3)c[nH]c2c1 | inhibition (D(2) dopamine receptor [17]): 78%; inhibition (D(1A) dopamine receptor [18]): < 50%; inhibition (D(3) dopamine receptor [19]): < 50%; inhibition (D(1B) dopamine receptor [20]): < 50% |
|  | 0.037 | 0.056 | 0.0143 | 76 | 0.031 | COc1ccc(CN2CCO[C@H](COc3ccccc3)C2)cc1F | inhibition (D(2) dopamine receptor [17]): 78%; concentration at 0.25 h [8]: 14.7 ng/mL; inhibition (D(1A) dopamine receptor [18]): < 50%; Kp [13]: 7.38; concentration at 0.25 h [15]: 108 ng/g; inhibition (D(3) dopamine receptor [19]): < 50%; inhibition (D(1B) dopamine receptor [20]): < 50% |
| 35 |  |  |  |  |  | COc1ccc(CN2CCO[C@@H](COc3ccccc3)C2)cc1Cl |  |
| -4 |  |  |  |  |  | COc1ccc(CN2CCO[C@H](COc3cncnc3)C2)cc1 |  |
